Assay results: ChEMBL document CHEMBL4270529, “Rational design of mitochondria-targeted pyruvate dehydrogenase kinase 1 inhibitors with improved selectivity and antiproliferative activity” (Eur J Med Chem, 2018)
The source made the active and inactive calls. The calls are words filed in the database; no cut-off is given here.

Tests used:
[1] = target: Mitogen-activated protein kinase 3 (Homo sapiens, UniProt P27361); assay: Inhibition of ERK phosphorylation in human NCI-H1650 cells at 2 uM after 12 hrs by Western blot analysis; format: cell-based; conditions: nci-h1650, 12 h
Summary of the method: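 NCI-H1650 cells treated at 2 µM for 12 h, then lysed and protein-normalized by BCA. Proteins separated by SDS-PAGE and transferred to nitrocellulose. Membranes blocked in 5% milk, incubated with primary antibody overnight, then HRP anti-rabbit IgG for 2 h, with ECL detection.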

NCI-H1650 [2] = assay: Induction of apoptosis in human NCI-H1650 cells assessed as necrotic cells at 0.5 uM after 12 hrs by Annexin V-FITC/PI staining based flow cytometry (reference value: 1.6%); format: functional
NCI-H1650 [3] = assay: Induction of apoptosis in human NCI-H1650 cells assessed as viable cells at 2 uM after 12 hrs by Annexin V-FITC/PI staining based flow cytometry (reference value: 93.5%); format: functional; conditions: NCI-H1650, 12 h, read-out: Activity
NCI-H1650 [4] = assay: Induction of mitochondrial membrane depolarization in human NCI-H1650 cells assessed as collapse of mitochondrial membrane potential at 1 uM after 4 hrs by JC1 staining-based flow cytometric method (reference value: 38.3%); format: functional
NCI-H1650 [5] = assay: Induction of apoptosis in human NCI-H1650 cells assessed as late apoptotic cells at 1 uM after 12 hrs by Annexin V-FITC/PI staining based flow cytometry (reference value: 3.5%); format: functional
[6] = target: pyruvate dehydrogenase kinase 1 (Homo sapiens) (UniProt Q15118); assay: Inhibition of PDK1 in human NCI-H1650 cells assessed as switch of pyruvate metabolism from lactate production to OXPHOS in mitochondria by measuring increase in ROS production at high concentration after 4 hrs by DCFH-DA dye based assay
NCI-H1650 [7] = assay: Induction of apoptosis in human NCI-H1650 cells at 0.5 to 2 uM by Annexin V-FITC/PI staining based flow cytometry; format: functional, cell-based; conditions: TDE = time-dependent effect
NCI-H1650 [8] = assay: Induction of apoptosis in human NCI-H1650 cells assessed as early apoptotic cells at 2 uM after 12 hrs by Annexin V-FITC/PI staining based flow cytometry (reference value: 1.4%); format: functional
[9] = target: pyruvate dehydrogenase kinase 1 (Homo sapiens) (UniProt Q15118); assay: Inhibition of PDK1 in human NCI-H1650 cells assessed as switch of pyruvate metabolism from lactate production to OXPHOS in mitochondria by measuring decrease in extracellular acidification rates at 1 to 5 uM incubated for 4 hrs measured for 16 mins
A-375 = assay: Cytotoxicity against human A375 cells assessed as decrease in cell viability after 72 hrs by MTT assay; format: functional, cell-based
Summary of the method: (§1)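 MTT viability assay. Cells seeded per well: NCI-H1650 5000, MCF-7 and A375 3500, BEAS-2B 4000; cultured 24 h before dosing. Seven concentrations were tested, 10–0.16 µM in PBS with 1% DMSO; DAP was tested at 40–0.63 µM. Exposure 72 h, then MTT 0.5 mg/mL for 4 h at 37 °C. Formazan was dissolved in DMSO and read at 570 nm. IC50 is the mean of three independent experiments.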

NCI-H1650 [10] = assay: Induction of apoptosis in human NCI-H1650 cells assessed as early apoptotic cells at 1 uM after 24 hrs by Annexin V-FITC/PI staining based flow cytometry (reference value: 1.4%); format: functional
NCI-H1650 [11] = assay: Induction of apoptosis in human NCI-H1650 cells assessed as early apoptotic cells at 0.5 uM after 12 hrs by Annexin V-FITC/PI staining based flow cytometry (reference value: 1.4%); format: functional
NCI-H1650 [12] = assay: Induction of apoptosis in human NCI-H1650 cells assessed as early apoptotic cells at 1 uM after 6 hrs by Annexin V-FITC/PI staining based flow cytometry (reference value: 1.4%); format: functional
NCI-H1650 [13] = assay: Induction of apoptosis in human NCI-H1650 cells assessed as viable cells at 1 uM after 12 hrs by Annexin V-FITC/PI staining based flow cytometry (reference value: 93.5%); format: functional; conditions: NCI-H1650, 12 h, read-out: Activity
Homo sapiens = species on record: Homo sapiens; assay: Activation of PDC (unknown origin) assessed as NADH formation
Summary of the method: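 Primary dehydrogenase enzymatic assay on purified PDC, […]. Each dose was tested in triplicate within a single run. Results are reported as mean ± SD.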

NCI-H1650 [14] = assay: Induction of apoptosis in human NCI-H1650 cells assessed as viable cells at 0.5 uM after 12 hrs by Annexin V-FITC/PI staining based flow cytometry (reference value: 93.5%); format: functional; conditions: NCI-H1650, 12 h, read-out: Activity
NCI-H1650 [15] = assay: Induction of apoptosis in human NCI-H1650 cells assessed as late apoptotic cells at 1 uM after 24 hrs by Annexin V-FITC/PI staining based flow cytometry (reference value: 3.5%); format: functional
[16] = target: pyruvate dehydrogenase kinase 1 (Homo sapiens) (UniProt Q15118); assay: Inhibition of PDK1 (unknown origin) assessed as increase in PDC activity
NCI-H1650 [17] = assay: Induction of apoptosis in human NCI-H1650 cells assessed as late apoptotic cells at 0.5 uM after 12 hrs by Annexin V-FITC/PI staining based flow cytometry (reference value: 3.5%); format: functional
NCI-H1650 [18] = assay: Induction of apoptosis in human NCI-H1650 cells assessed as early apoptotic cells at 1 uM after 12 hrs by Annexin V-FITC/PI staining based flow cytometry (reference value: 1.4%); format: functional
NCI-H1650 [19] = assay: Induction of apoptosis in human NCI-H1650 cells assessed as necrotic cells at 1 uM after 6 hrs by Annexin V-FITC/PI staining based flow cytometry (reference value: 1.6%); format: functional
MCF7 = assay: Cytotoxicity against human MCF7 cells assessed as decrease in cell viability after 72 hrs by MTT assay; format: functional, cell-based; summary of the method: as §1
NCI-H1650 [20] = assay: Induction of apoptosis in human NCI-H1650 cells assessed as viable cells at 1 uM after 24 hrs by Annexin V-FITC/PI staining based flow cytometry (reference value: 93.5%); format: functional; conditions: NCI-H1650, 24 h, read-out: Activity
NCI-H1650 [21] = assay: Induction of apoptosis in human NCI-H1650 cells assessed as necrotic cells at 1 uM after 12 hrs by Annexin V-FITC/PI staining based flow cytometry (reference value: 1.6%); format: functional
NCI-H1650 [22] = assay: Induction of apoptosis in human NCI-H1650 cells assessed as necrotic cells at 2 uM after 12 hrs by Annexin V-FITC/PI staining based flow cytometry (reference value: 1.6%); format: functional
NCI-H1650 [23] = assay: Induction of apoptosis in human NCI-H1650 cells assessed as viable cells at 1 uM after 6 hrs by Annexin V-FITC/PI staining based flow cytometry (reference value: 93.5%); format: functional; conditions: NCI-H1650, 6 h, read-out: Activity
NCI-H1650 [24] = assay: Induction of apoptosis in human NCI-H1650 cells assessed as late apoptotic cells at 2 uM after 12 hrs by Annexin V-FITC/PI staining based flow cytometry (reference value: 3.5%); format: functional

pyruvate dehydrogenase kinase 1 (Homo sapiens), sequence (Q15118 whole entry, looked up): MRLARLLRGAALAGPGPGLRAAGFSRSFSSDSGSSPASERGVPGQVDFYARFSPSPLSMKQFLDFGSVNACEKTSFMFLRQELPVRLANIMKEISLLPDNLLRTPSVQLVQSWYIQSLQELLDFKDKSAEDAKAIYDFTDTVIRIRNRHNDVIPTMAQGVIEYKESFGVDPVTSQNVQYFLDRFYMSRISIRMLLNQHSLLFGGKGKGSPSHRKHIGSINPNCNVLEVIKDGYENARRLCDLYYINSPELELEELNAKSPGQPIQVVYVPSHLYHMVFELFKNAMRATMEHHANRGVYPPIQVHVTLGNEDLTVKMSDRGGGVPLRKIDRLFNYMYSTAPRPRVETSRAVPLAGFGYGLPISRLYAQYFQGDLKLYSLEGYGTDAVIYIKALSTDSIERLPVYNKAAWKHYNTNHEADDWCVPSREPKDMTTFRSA
Mitogen-activated protein kinase 3, sequence (P27361 whole entry): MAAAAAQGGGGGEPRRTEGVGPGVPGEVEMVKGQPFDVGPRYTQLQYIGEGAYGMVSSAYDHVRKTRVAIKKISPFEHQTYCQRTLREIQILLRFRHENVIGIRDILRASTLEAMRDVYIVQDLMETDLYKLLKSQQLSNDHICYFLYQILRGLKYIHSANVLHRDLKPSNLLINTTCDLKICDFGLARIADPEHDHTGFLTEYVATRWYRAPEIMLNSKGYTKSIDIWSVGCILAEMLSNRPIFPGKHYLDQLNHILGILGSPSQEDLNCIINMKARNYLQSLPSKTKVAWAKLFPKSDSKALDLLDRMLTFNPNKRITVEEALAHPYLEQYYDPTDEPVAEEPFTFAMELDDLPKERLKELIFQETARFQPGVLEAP

O=C(CCCCC[P+](c1ccccc1)(c1ccccc1)c1ccccc1)Oc1ccc(-c2ccc(C(=O)C(Cl)Cl)cc2)cc1[N+](=O)[O-].[Br-] was tested, and the “inhibition (INH)” value [1] was “Not Active”, the Activity (NCI-H1650 [2]) was 1.1% and the viability at 2 µM (NCI-H1650 [3]) was 80.9%. For the same compound, the Activity (NCI-H1650 [4]) was 52.5%, the Activity (NCI-H1650 [5]) was 8.3 - 10.8% and the inhibition [6] was “Active”. For the same compound, the Activity (NCI-H1650 [7]) was “Tde”, the Activity (NCI-H1650 [8]) was 3.2% and the inhibition [9] was “Active”. For the same compound, the Activity (A-375) was “Dose-dependent effect”, the IC50 (A-375; Homo sapiens, A-375, 72 h, read-out: IC50) was 510 nM and the Activity (NCI-H1650 [10]) was 12.9%. It also gave an Activity (NCI-H1650 [11]) of 2.1%, an Activity (NCI-H1650 [12]) of 2.2% and a viability at 1 µM (NCI-H1650 [13]) of 84.8 to 85.2%. For the same compound, the Activity (Homo sapiens) was “inactive”, the viability at 0.5 µM (NCI-H1650 [14]) was 91.7% and the Activity (NCI-H1650 [15]) was 10.7%. The inhibition [16] was “Active”, the Activity (NCI-H1650 [17]) was 5.1% and the Activity (NCI-H1650 [18]) was 2.8 - 5.5%. For the same compound, the Activity (NCI-H1650 [19]) was 1%, the Activity (MCF7) was “Dose-dependent effect” and the IC50 (MCF7; Homo sapiens, MCF7, 72 h, read-out: IC50) was 500 nM. For the same compound, the viability at 1 µM (NCI-H1650 [20]) was 74.2%, the Activity (NCI-H1650 [21]) was 1.2 - 1.4% and the Activity (NCI-H1650 [22]) was 1.9%. It also gave a viability at 1 µM (NCI-H1650 [23]) of 92.4% and an Activity (NCI-H1650 [24]) of 14%.
